From ChEMBL document CHEMBL2176927 (J Med Chem, 2012)
Active and inactive are the calls of the source. The calls are words filed in the database; no cut-off is given here.

What was measured:
[1] = Selectivity ratio of Ki for PI3Kalpha to Ki for mTOR
PC-3 [2] = assay: Antitumor activity against human PC3 cells xenografted mouse assessed as tumor growth inhibition at 10 mg/kg, po qd for 14 days; format: functional, organism-based; set-up: dose 10 mg/kg
Outline: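 Female NCR.nude mice implanted s.c. in right hind flank with NCI-PC3 cells (5 × 10^6 in Hank's balanced salt solution). Dosing started QD at average tumor volume 200 mm3, 5 mice per group. Body weight recorded twice weekly; 10% body weight loss was the limit for tolerated doses, and mice were euthanized at 20% loss or tumor volume 2000 mm3.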

Mus musculus [3] = assay: Inhibition of mTORC2 in human U87 cells xenografted mouse assessed as reduction of phosphorylated Akt level at 10 mg/kg, po after 24 hrs; format: functional, organism-based; set-up: dose 10 mg/kg; settings: U-87MG ATCC
Outline: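 U87 glioma (PTEN-deficient) tumor-bearing mice, four per compound and time point. Tumor and blood were sampled over 24 h. Phospho-Akt was measured in duplicate samples per mouse and expressed relative to time-matched vehicle controls; mean ± one SD.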

Mus musculus [4] = assay: Inhibition of mTORC1 in human U87 cells xenografted mouse assessed as reduction of phosphorylated p70S6K level at 10 mg/kg, po after 24 hrs; format: functional, organism-based; set-up: dose 10 mg/kg; settings: U-87MG ATCC
[5] = Inhibition of mTORC2 in human pTEN deficient NCI-PC3 cells assessed as reduction of Akt phosphorylation at Ser473; format: cell-based
[6] = Oral bioavailability in mouse at 5 mg/kg; format: ADME, organism-based; settings: in vivo
[7] = AUC in mouse at 5 mg/kg, po; format: ADME, organism-based; set-up: dose 5 mg/kg, route oral; settings: plasma
[8] = Half life in mouse at 1 mg/kg, iv; format: ADME, organism-based; set-up: dose 1 mg/kg, route intravenous; settings: in vivo
[9] = Volume of distribution at steady state in mouse at 1 mg/kg, iv; format: ADME, organism-based; set-up: dose 1 mg/kg, route intravenous; settings: in vivo, read-out: Vdss
[10] = Clearance in mouse at 1 mg/kg, iv; format: ADME, organism-based; set-up: dose 1 mg/kg, route intravenous; settings: in vivo
[11] = Plasma protein binding in mouse; format: ADME, cell-free; settings: read-out: PPB (converted)
[12] = Plasma protein binding in human; format: ADME, cell-free; settings: read-out: PPB (converted)
[13] = Plasma protein binding in rat; format: ADME, cell-free; settings: read-out: PPB (converted)
[14] = Clearance in mouse liver microsomes; format: ADME, Microsome
Outline: (§1)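 Hepatic clearance (Clhep) predicted from incubation with human, rat or mouse liver microsomes.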

[15] = Clearance in rat liver microsomes; format: ADME, Microsome; outline: as §1
[16] = Clearance in human liver microsomes; format: ADME, Microsome; outline: as §1
Cytochrome P450 2C19 = Cytochrome P450 2C19 (Homo sapiens, UniProt P33261); assay: Inhibition of CYP2C19-mediated mephenytoin metabolism; format: ADME; settings: recombinant enzyme
Cytochrome P450 2C19, sequence (P33261 whole entry): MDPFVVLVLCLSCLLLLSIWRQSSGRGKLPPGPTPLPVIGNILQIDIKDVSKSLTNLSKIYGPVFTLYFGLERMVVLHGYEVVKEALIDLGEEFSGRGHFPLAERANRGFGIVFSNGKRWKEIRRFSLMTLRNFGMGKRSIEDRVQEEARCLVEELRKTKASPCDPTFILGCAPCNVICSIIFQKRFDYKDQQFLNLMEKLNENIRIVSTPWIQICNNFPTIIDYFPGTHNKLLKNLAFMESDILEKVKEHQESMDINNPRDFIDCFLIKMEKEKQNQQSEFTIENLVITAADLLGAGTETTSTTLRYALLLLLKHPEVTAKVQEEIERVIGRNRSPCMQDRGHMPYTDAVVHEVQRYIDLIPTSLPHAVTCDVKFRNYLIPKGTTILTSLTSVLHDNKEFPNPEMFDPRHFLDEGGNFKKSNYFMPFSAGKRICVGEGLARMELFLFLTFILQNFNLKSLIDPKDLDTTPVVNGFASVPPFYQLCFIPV

Cytochrome P450 1A2 = target: T1, Cytochrome P450 1A2 (Homo sapiens, UniProt P05177); assay: Inhibition of CYP1A2-mediated phenacetin metabolism; format: ADME; settings: recombinant enzyme
T1 sequence (P05177 whole entry): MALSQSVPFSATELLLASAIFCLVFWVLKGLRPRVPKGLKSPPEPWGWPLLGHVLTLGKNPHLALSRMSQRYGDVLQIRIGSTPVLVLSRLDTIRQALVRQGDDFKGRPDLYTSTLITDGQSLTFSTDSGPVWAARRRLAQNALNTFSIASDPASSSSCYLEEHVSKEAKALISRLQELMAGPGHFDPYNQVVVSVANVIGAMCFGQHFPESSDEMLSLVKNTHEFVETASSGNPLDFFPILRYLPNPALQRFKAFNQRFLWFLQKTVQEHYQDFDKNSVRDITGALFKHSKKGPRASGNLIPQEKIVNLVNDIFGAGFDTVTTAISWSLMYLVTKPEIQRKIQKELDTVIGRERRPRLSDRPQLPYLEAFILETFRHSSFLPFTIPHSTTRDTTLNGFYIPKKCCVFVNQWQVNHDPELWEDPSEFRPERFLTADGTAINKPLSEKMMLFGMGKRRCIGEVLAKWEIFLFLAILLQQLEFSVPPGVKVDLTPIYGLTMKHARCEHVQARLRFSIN

Cytochrome P450 2C9 = Cytochrome P450 2C9 (Homo sapiens, UniProt P11712); assay: Inhibition of CYP2C9-mediated warfarin metabolism; format: ADME; settings: recombinant enzyme
Cytochrome P450 2C9, sequence (P11712 whole entry): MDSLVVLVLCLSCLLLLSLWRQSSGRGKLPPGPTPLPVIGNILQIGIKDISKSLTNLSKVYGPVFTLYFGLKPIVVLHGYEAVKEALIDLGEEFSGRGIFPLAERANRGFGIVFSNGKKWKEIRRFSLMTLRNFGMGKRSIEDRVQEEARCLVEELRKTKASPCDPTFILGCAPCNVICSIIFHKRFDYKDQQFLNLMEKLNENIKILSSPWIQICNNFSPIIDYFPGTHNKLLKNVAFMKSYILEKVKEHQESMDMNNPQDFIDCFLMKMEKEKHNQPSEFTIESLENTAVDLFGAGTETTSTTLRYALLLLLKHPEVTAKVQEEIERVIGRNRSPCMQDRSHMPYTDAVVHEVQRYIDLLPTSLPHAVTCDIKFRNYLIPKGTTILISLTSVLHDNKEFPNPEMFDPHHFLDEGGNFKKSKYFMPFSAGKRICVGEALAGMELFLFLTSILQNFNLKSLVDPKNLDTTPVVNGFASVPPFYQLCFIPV

Cytochrome P450 2D6 = Cytochrome P450 2D6 (Homo sapiens, UniProt P10635); assay: Inhibition of CYP2D6-mediated dextromethorphan metabolism; format: ADME; settings: recombinant enzyme
Cytochrome P450 2D6, sequence (P10635 whole entry): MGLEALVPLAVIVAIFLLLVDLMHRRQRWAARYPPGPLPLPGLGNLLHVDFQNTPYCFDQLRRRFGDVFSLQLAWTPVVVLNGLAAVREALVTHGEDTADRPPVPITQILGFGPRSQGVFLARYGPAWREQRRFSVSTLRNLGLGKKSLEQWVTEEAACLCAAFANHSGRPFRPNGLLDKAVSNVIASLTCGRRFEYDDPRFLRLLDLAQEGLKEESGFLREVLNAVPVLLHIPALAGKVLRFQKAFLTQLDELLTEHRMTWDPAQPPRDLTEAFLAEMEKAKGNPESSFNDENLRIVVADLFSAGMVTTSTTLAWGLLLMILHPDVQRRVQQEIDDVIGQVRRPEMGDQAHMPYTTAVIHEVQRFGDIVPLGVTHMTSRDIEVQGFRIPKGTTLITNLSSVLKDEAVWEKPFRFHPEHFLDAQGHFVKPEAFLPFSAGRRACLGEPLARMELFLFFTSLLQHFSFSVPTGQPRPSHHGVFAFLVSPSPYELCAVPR

Cytochrome P450 3A4 = Cytochrome P450 3A4 (Homo sapiens, UniProt P08684); assay: Inhibition of CYP3A4-mediated midazolam and testosterone metabolism; format: ADME; settings: recombinant enzyme
Cytochrome P450 3A4, sequence (P08684 whole entry): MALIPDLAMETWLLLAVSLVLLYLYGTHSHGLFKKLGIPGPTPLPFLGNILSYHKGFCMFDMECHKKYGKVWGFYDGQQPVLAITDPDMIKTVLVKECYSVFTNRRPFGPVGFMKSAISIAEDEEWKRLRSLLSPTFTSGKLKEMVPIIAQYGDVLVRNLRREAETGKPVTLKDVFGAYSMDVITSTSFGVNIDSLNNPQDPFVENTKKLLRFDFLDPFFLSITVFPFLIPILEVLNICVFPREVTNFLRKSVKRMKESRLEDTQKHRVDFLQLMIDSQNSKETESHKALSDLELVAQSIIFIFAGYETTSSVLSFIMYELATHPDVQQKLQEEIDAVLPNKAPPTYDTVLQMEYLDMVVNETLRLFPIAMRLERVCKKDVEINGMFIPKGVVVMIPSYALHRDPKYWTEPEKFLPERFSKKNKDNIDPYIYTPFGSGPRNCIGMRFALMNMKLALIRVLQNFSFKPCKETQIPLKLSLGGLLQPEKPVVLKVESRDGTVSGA

[17] = Cytotoxicity against human MCF7/neo expressing HER2 after 3 days; format: functional
PC-3 [18] = assay: Cytotoxicity against human pTEN deficient PC3 after 3 days; format: functional, cell-based; settings: PC-3, 72 h
Mus musculus [19] = assay: Inhibition of mTORC2 in human PC3 cells xenografted mouse assessed as reduction of phosphorylated Akt level at 10 mg/kg, po after 6 hrs; format: functional, organism-based; set-up: dose 10 mg/kg; settings: PC-3
Outline: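 NCI-PC3 s.c. xenografts in female NCR.nude mice grown to about 500 mm3, then randomized (n = 4). Oral suspension in 0.5% methylcellulose/0.2% Tween 80. Tumors were lysed, normalized by BCA assay, and loaded at 20 µg/well. pAkt Ser473 and total Akt were measured in duplex on Meso Scale electrochemiluminescence in duplicate per mouse, relative to time-matched vehicle mean.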

Mus musculus [20] = assay: Inhibition of mTORC1 in human PC3 cells xenografted mouse assessed as reduction of phosphorylated p70S6K level at 10 mg/kg, po after 6 hrs; format: functional, organism-based; set-up: dose 10 mg/kg; settings: PC-3

Row | Structure (SMILES) | IC50 [5] [nM] | inhibition (INH) (Cytochrome P450 2C19) | inhibition (INH) (Cytochrome P450 1A2) | inhibition (INH) (Cytochrome P450 2C9) | inhibition (INH) (Cytochrome P450 2D6) | inhibition (INH) (Cytochrome P450 3A4) | IC50 [17] [nM] | IC50 (PC-3 [18]) [nM] | further results
1 | CCNC(=O)Nc1ccc(-c2nc(N3CCOCC3)c3sc(C(C)(C)O)cc3n2)cc1 | – | – | – | – | – | – | – | – | Ratio Ki [1]: 20
2 | CO[C@H]1C[C@@H]2CC[C@@H](C)[C@@](O)(O2)C(=O)C(=O)N2CCCC[C@H]2C(=O)O[C@H]([C@H](C)C[C@@H]2CC[C@@H](O)[C@H](OC)C2)CC(=O)[C@H](C)/C=C(\C)[C@@H](O)[C@@H](OC)C(=O)[C@H](C)C[C@H](C)/C=C/C=C/C=C/1C | – | – | – | – | – | – | – | – | TGI (PC-3 [2]): Active; inhibition (Mus musculus [3]): inactive; inhibition (Mus musculus [4]): Active
3 | CCNC(=O)Nc1ccc(-c2nc3c(c(N4CCOCC4)n2)CCN(C(=O)OC(C)(C)C)C3)cc1 | 22 | – | – | – | – | – | – | – | –
4 | CCNC(=O)Nc1ccc(-c2nc3c(c(N4CCOC[C@@H]4C)n2)CN(c2cnccn2)CC3)cc1 | – | – | – | – | – | – | – | – | bioavailability [6]: 29%; AUC [7]: 0.41 µM·h; half-life [8]: 10.8 min; Vd [9]: 1.4 L/kg; clearance [10]: 120 mL/min/kg; fraction unbound [11]: 0.03; fraction unbound [12]: 0.03; fraction unbound [13]: 0.04; CLhep predicted [14]: 80 mL/min/kg; CLhep predicted [15]: 44 mL/min/kg; CLhep predicted [16]: 15 mL/min/kg
5 | CCNC(=O)Nc1ccc(-c2nc3c(c(N4CCOC[C@@H]4C)n2)CN(c2ncccn2)CC3)cc1 | – | – | – | – | – | – | – | – | bioavailability [6]: 62%; AUC [7]: 2.9 µM·h; half-life [8]: 102 min; Vd [9]: 2.4 L/kg; clearance [10]: 38 mL/min/kg; fraction unbound [11]: 0.03; fraction unbound [12]: 0.02; fraction unbound [13]: 0.03; CLhep predicted [14]: 71 mL/min/kg; CLhep predicted [15]: 44 mL/min/kg; CLhep predicted [16]: 16 mL/min/kg
6 | CCNC(=O)Nc1ccc(-c2nc3c(c(N4CCOC[C@@H]4C)n2)CCN(c2cccnn2)C3)cc1 | 13 | Not Active | Not Active | Not Active | Not Active | Not Active | 290 | 140 | bioavailability [6]: 21.8%; AUC [7]: 0.87 µM·h; half-life [8]: 45 min; Vd [9]: 1.7 L/kg; clearance [10]: 44 mL/min/kg; CLhep predicted [14]: 34 mL/min/kg; CLhep predicted [15]: 19 mL/min/kg; CLhep predicted [16]: 7.3 mL/min/kg
7 | Cc1c(CN2CCN(C(=O)[C@H](C)O)CC2)sc2c(N3CCOCC3)nc(-c3cnc(N)nc3)nc12 | – | – | – | – | – | – | – | – | inhibition (Mus musculus [19]): Active; inhibition (Mus musculus [20]): Active
8 | CCOC(=O)Nc1ccc(-c2nc3c(c(N4CCOCC4)n2)CCN(C(=O)c2ccccc2)C3)cc1 | 115 | – | – | – | – | – | – | 4800 | –
9 | CCNC(=O)Nc1ccc(-c2nc3c(c(N4CCOC[C@@H]4C)n2)CCN(c2nnc(C)o2)C3)cc1 | 22 | Not Active | Not Active | Not Active | Not Active | Not Active | 130 | 310 | –
10 | CCNC(=O)Nc1ccc(-c2nc3c(c(N4CCOC[C@@H]4C)n2)CCN(c2cnccn2)C3)cc1 | 4.3 | Not Active | Not Active | Not Active | Not Active | Not Active | 110 | 55 | –
11 | CCNC(=O)Nc1ccc(-c2nc3c(c(N4CCOCC4)n2)CCN(C(=O)OC)C3)cc1 | 37 | – | – | – | – | – | – | 220 | –
12 | CCNC(=O)Nc1ccc(-c2nc3c(c(N4CCOC[C@@H]4CC)n2)CCN(c2ncccn2)C3)cc1 | 1.5 | Not Active | Not Active | Not Active | Not Active | Not Active | 38 | 40 | –
13 | CCNC(=O)Nc1ccc(-c2nc3c(c(N4CCOCC4)n2)CCN(S(C)(=O)=O)C3)cc1 | 43 | – | – | – | – | – | – | 430 | –
14 | CCNC(=O)Nc1ccc(-c2nc3c(c(N4CCOC[C@@H]4C)n2)CCN(c2nc(C)ns2)C3)cc1 | 8.7 | Not Active | Not Active | Not Active | Not Active | Not Active | 69 | 230 | bioavailability [6]: 32%; AUC [7]: 2.5 µM·h; half-life [8]: 31.8 min; Vd [9]: 0.72 L/kg; clearance [10]: 22 mL/min/kg; fraction unbound [11]: 0.02; fraction unbound [12]: 0.03; fraction unbound [13]: 0.04; CLhep predicted [14]: 58 mL/min/kg; CLhep predicted [15]: 29 mL/min/kg; CLhep predicted [16]: 19 mL/min/kg
15 | CCNC(=O)Nc1ccc(-c2nc3c(c(N4CCOCC4)n2)CCN(C(=O)c2ccccc2)C3)cc1 | 22 | – | – | – | – | – | – | 340 | –
